From ChEMBL document CHEMBL1140574, “Design, synthesis, and antimalarial activity of structural chimeras of thiosemicarbazone and ferroquine analogues” (Bioorg Med Chem Lett, 2007)
Active and inactive are the calls of the source. No cut-off for these calls is given here.

Key:
[1] = test system: Plasmodium falciparum; assay: Antimalarial activity against chloroquine-sensitive Plasmodium falciparum 3D7; format: functional, organism-based
In short: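 Parasites kept in RPMI 1640 with 10% human serum, 25 mM Hepes, 25 mM NaHCO3, in A-positive human erythrocytes at 37 °C (10% O2, 5% CO2, 85% N2, 95% humidity). Twofold serial dilutions, final 0.01 to 200 µM, in 1% DMSO/RPMI; 42 h incubation. [3H]hypoxanthine uptake measured by scintillation after freeze-thaw lysis and filter harvest; IC50 by nonlinear regression of log-dose/response curves.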

[2] = molecular target: T1, Falcipain 2 (Plasmodium falciparum, UniProt Q9N6S8); assay: Inhibition of Plasmodium falciparum W2 recombinant falcipain-2 activity
T1 sequence (Q9N6S8 whole entry): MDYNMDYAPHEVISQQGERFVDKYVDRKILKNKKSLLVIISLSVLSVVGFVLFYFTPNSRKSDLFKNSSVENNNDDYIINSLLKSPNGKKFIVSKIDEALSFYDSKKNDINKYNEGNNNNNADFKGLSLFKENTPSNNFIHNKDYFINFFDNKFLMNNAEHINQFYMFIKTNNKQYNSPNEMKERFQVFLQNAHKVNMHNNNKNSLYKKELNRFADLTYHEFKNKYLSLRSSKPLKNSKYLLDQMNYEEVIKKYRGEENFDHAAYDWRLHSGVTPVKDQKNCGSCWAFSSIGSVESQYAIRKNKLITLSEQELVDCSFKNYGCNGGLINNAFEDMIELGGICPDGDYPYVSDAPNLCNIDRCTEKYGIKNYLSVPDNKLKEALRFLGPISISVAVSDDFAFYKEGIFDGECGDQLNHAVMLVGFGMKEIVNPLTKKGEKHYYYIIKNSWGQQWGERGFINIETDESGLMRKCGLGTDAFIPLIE

[3] = test system: Plasmodium falciparum; assay: Antimalarial activity against Plasmodium falciparum W2 as food vacuole abnormality; format: functional, organism-based
[4] = test system: Plasmodium falciparum; assay: Antimalarial activity against chloroquine-resistant Plasmodium falciparum FCR3; format: functional, organism-based
In short: (§1)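 Parasites cultured in A-positive human erythrocytes in RPMI 1640 with 10% human serum, 25 mM Hepes, 25 mM NaHCO3, 37 °C, 10% O2/5% CO2/85% N2. Compounds dissolved in DMSO 1% in RPMI, twofold serial dilutions, final […]; 42 h incubation; [3H]hypoxanthine uptake read by scintillation after freeze-thaw lysis; IC50 by nonlinear regression of log-dose/response curves.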

[5] = test system: Plasmodium falciparum; assay: Antimalarial activity against chloroquine-resistant Plasmodium falciparum W2; format: functional, organism-based; in short: as §1
[6] = test system: Plasmodium falciparum; assay: Antimalarial activity against chloroquine-resistant Plasmodium falciparum Bre1; format: functional, organism-based; in short: as §1

IC90 [1] [nM]	IC50 [2] [nM]	Compound	Activity [3]	IC90 [4] [nM]	IC90 [5] [nM]	IC90 [6] [nM]
26300	12900	C/C(=N\NC(=S)NCCNc1ccnc2cc(Cl)ccc12)c1ccc(Br)cc1	–	–	–	–
2400	4420	C/C(=N\NC(=S)NCCNc1ccnc2cc(Cl)ccc12)c1ccc(Cl)c(Cl)c1	Active	–	–	–
25800	> 20000	C/C(=N\NC(=S)NCCCNc1ccnc2cc(Cl)ccc12)c1ccc(Br)cc1	–	–	–	–

More lines, now with the values behind:

Compound	IC90 [1] [nM]	IC50 [2] [nM]	Activity [3]	IC90 [4] [nM]	IC90 [5] [nM]	IC90 [6] [nM]
C/C(=N\NC(=S)NCCCNc1ccnc2cc(Cl)ccc12)c1ccc(Cl)c(Cl)c1	1400	> 20000	–	–	–	–
CCN(CC)CCCC(C)Nc1ccnc2cc(Cl)ccc12 (stereo not drawn) [CHLOROQUINE]	41.7	–	–	1180	992	722
